Activity calls are given as the source filed them. No cut-off for these calls is given here.
Tests used:
[1] = Drug uptake in nucleus of C57BL/6J mouse liver at 3 mg/kg, sc after 24 hrs by confocal microscopic analysis; assay type: ADME, organism-based; parameters: dose 3 mg/kg, route subcutaneous; conditions: in vivo
Summary of the method: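 Male C57BL/6J mice, 2 per group, injected with 50 nmol (~3 mg/kg) of fluorescein-conjugated polyamide and sacrificed 24 h later. Liver fixed in 10% formalin for 48 h, cryoprotected in 15% then 30% sucrose, and frozen. Nuclear fluorescence assessed by confocal microscopy in 10 μm sections.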

Mus musculus [2] = test: Acute toxicity in C57BL/6J mouse assessed as weight loss at 10 mg/kg, sc after 9 days; assay type: organism-based; parameters: dose 10 mg/kg, route subcutaneous; conditions: in vivo, 216 h
Summary of the method: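 Male C57BL/6J mice, 8 weeks old, were acclimated 3 days and then given a single sc injection of 1, 3 or 10 mg/kg in 25% DMSO/saline vehicle (up to 200 μL), n = 4 per group. Weight, behaviour and appearance were monitored daily for 9 days before sacrifice. The humane end point was visible duress or weight loss over 15% of the original.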

[3] = Drug uptake in human LNCAP cell nucleus at 2 uM after 24 hrs by confocal microscopic analysis; assay type: ADME, cell-based
Summary of the method: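 LNCaP cells incubated 24 h with 2 μM of the fluorescein-conjugated polyamide. Nuclear localization imaged by confocal microscopy.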

Mus musculus [4] = test: Toxicity in NSG immunocompromised mouse model xenografted with human LNCAP cells assessed as weight loss at 1 mg/kg, sc administered once every 3 days for a cycle of six injections; assay type: organism-based; parameters: dose 1 mg/kg, route subcutaneous; conditions: in vivo, 72 h
Summary of the method: (§1)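 Male NSG mice engrafted in the left flank with 2.5 million LNCaP cells in 1:1 media/matrigel; dosing began at ~200 mm3 tumours (0.5 × L × W2). Compound or vehicle given sc in 20% DMSO/normal saline once every 3 d for six injections, n = 14 per group; weight and general health checked daily, sacrifice 2 days after final injection.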

LNCaP [5] = test: Induction in GADD45A level in human LNCAP cells after 72 hrs by RT-PCR analysis; assay type: functional, cell-based
Summary of the method: (§2)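 LNCaP cells, 50 000 per well, adhered 36–48 h, then treated with 1, 3 or 10 μM for 72 h. Total RNA extracted on columns and transcripts quantified by RT-qPCR.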

[6] = Metabolic stability in mouse liver microsomes after 1 hr by LC/MS/MS analysis; assay type: ADME, Microsome; conditions: read-out: Stability
Summary of the method: (§3)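 Compound incubated at 37 °C for 60 min with 1 mg/mL human or mouse liver microsomes in 100 mM KH2PO4, 3 mM MgCl2, pH 7.4, with 2 mM NADPH or without it. Stopped with ice-cold methanol, then precipitate removed. Analyzed by LC/MS/MS as % remaining versus time zero. Duplicates.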

Mus musculus [7] = test: Acute toxicity in C57BL/6J mouse assessed as lesions in lungs at 1 to 10 mg/kg, sc after 9 days; assay type: organism-based; parameters: dose 1-10 mg/kg, route subcutaneous; conditions: in vivo, 216 h
Summary of the method: (§4)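 Male C57BL/6J mice, 8 weeks old, received a single sc dose (1, 3 or 10 mg/kg in 25% DMSO/saline, n = 4 per group) and were sacrificed after 9 days. Two representative animals per group were fixed in 10% formalin. Cecum, duodenum, heart, ileum, kidney, liver, lung, pancreas, spleen and stomach were examined blind by a veterinary pathologist and lesions graded mild, moderate or severe.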

Mus musculus [8] = test: Acute toxicity in C57BL/6J mouse at 1 to 10 mg/kg, sc after 9 days; assay type: organism-based; parameters: dose 1-10 mg/kg, route subcutaneous; conditions: in vivo, 216 h
Summary of the method: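 Single sc injection in male 8-week-old C57BL/6J mice (1, 3 or 10 mg/kg in 25% DMSO/saline; n = 4 per group), followed for 9 days with daily weighing, then sacrifice. Toxicity was assessed by blinded histopathology of two mice per group and by blinded serum ALT, AST, total bilirubin, BUN and creatinine from retroorbital blood of all mice.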

[9] = Metabolic stability in human liver microsomes after 1 hr by LC/MS/MS analysis in presence of NADPH; assay type: ADME, Microsome; conditions: read-out: Stability; summary of the method: as §3
Mus musculus [10] = test: Acute toxicity in C57BL/6J mouse assessed as lesions in pancreas at 1 to 10 mg/kg, sc after 9 days; assay type: organism-based; parameters: dose 1-10 mg/kg, route subcutaneous; conditions: in vivo, 216 h; summary of the method: as §4
Mus musculus [11] = test: Toxicity in C57BL/6J mouse assessed as morbidity at 1 mg/kg, sc administered every 3 days for a cycle of 3 injections; assay type: organism-based; parameters: dose 1 mg/kg, route subcutaneous; conditions: in vivo, 72 h
Summary of the method: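 Male C57BL/6J mice, 3 per group, given 1 mg/kg sc every 3 days. Weight recorded on injection days. Watched for signs of duress. Humane end point was visible duress or weight loss over 15% of starting body weight.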

LNCaP [12] = test: Reduction in cellular RPB1 level in human LNCAP cells at 10 uM after 72 hrs by ELISA; assay type: functional, cell-based
Summary of the method: (§5)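 LNCaP cells treated 72 h at 10 μM. DMSO vehicle and 1 μM doxorubicin for 24 h served as controls. RPB1 measured with an RPB1-specific ELISA and total p53 with a pan-p53 ELISA. Biological triplicates.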

Mus musculus [13] = test: Acute toxicity in C57BL/6J mouse assessed as lesions in stomach at 1 to 10 mg/kg, sc after 9 days; assay type: organism-based; parameters: dose 1-10 mg/kg, route subcutaneous; conditions: in vivo, 216 h; summary of the method: as §4
Mus musculus [14] = test: Toxicity in NSG immunocompromised mouse model xenografted with human LNCAP cells assessed as distress at 1 mg/kg, sc administered once every 3 days for a cycle of six injections; assay type: organism-based; parameters: dose 1 mg/kg, route subcutaneous; conditions: in vivo, 72 h; summary of the method: as §1
[15] = Metabolic stability in mouse liver microsomes after 1 hr by LC/MS/MS analysis in presence of NADPH; assay type: ADME, Microsome; conditions: read-out: Stability; summary of the method: as §3
LNCaP [16] = test: Induction in cellular p53 level in human LNCAP cells at 10 uM after 72 hrs by ELISA; assay type: functional, cell-based; summary of the method: as §5
Mus musculus [17] = test: Acute toxicity in C57BL/6J mouse assessed as lesions in heart at 1 to 10 mg/kg, sc after 9 days; assay type: organism-based; parameters: dose 1-10 mg/kg, route subcutaneous; conditions: in vivo, 216 h; summary of the method: as §4
Mus musculus [18] = test: Acute toxicity in C57BL/6J mouse assessed as lesions in GI tract at 1 to 10 mg/kg, sc after 9 days; assay type: organism-based, Gastrointestinal tract; parameters: dose 1-10 mg/kg, route subcutaneous; conditions: in vivo, 216 h; summary of the method: as §4
LNCaP [19] = test: Induction in p21 level in human LNCAP cells after 72 hrs by RT-PCR analysis; assay type: functional, cell-based; summary of the method: as §2
Mus musculus [20] = test: Acute toxicity in C57BL/6J mouse assessed as ALT level at 3 mg/kg, sc after 9 days; assay type: organism-based; parameters: dose 3 mg/kg, route subcutaneous; conditions: in vivo, 216 h
Summary of the method: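 Male C57BL/6J mice, 8 weeks old, acclimated 3 days, then given a single sc injection of 1, 3 or 10 mg/kg in 25% DMSO/saline (4 per group). Weighed daily for 9 days, then sacrificed. Serum taken by retroorbital bleed and spun at 6000 rpm for 5 min. ALT, AST, total bilirubin, BUN and creatinine measured by an outside lab, blinded.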

LNCaP [21] = test: Genotoxicity in human LNCAP cells assessed as DNA strand breaks at 10 uM after 48 hrs by comet assay; assay type: toxicity, cell-based
Summary of the method: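 LNCaP cells, 100 000 per well, adhered 36–48 h, then treated 48 h at 10 μM (5 μM doxorubicin for 4 h as control). Alkaline comet assay imaged at 10× by confocal microscopy. More than 100 comets scored per condition. Damage reported as % DNA in tail.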

Mus musculus [22] = test: Toxicity in C57BL/6J mouse assessed as total RBC count at 1 mg/kg, sc administered once every 3 days for a cycle of six injections measured 2 days post last injection; assay type: organism-based; parameters: dose 1 mg/kg, route subcutaneous; conditions: in vivo, 48 h
Summary of the method: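 Five male C57BL/6J mice bled retroorbitally into K2EDTA tubes at baseline. After 1 week of recovery they were given 1 mg/kg sc in 20% DMSO/saline every 3 days for six injections, then bled again at the end point. Hematology (WBC, RBC, hemoglobin, neutrophils, lymphocytes) measured externally. Mean of five animals, ± std.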

Mus musculus [23] = test: Toxicity in C57BL/6J mouse assessed as total WBC count at 1 mg/kg, sc administered once every 3 days for a cycle of six injections measured 2 days post last injection; assay type: organism-based; parameters: dose 1 mg/kg, route subcutaneous; conditions: in vivo, 48 h
Summary of the method: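 Male C57BL/6J mice, blood taken by retroorbital bleed before dosing; after 1 week recovery, sc injections once every 3 d in 20% DMSO:normal saline, six injections; bled again at end point (2 days after final injection). K2EDTA blood sent for hematology (WBC, RBC, hemoglobin, neutrophils, lymphocytes); n = 5, mean with std.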

LNCaP [24] = test: Cytotoxicity against human LNCAP cells after 72 hrs by WST-1 assay; assay type: functional, cell-based
Summary of the method: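 LNCaP cells seeded at 5000–7500 per well and left to adhere 36–48 h. Compound added in fresh medium for 72 h. Metabolic activity read by WST-1 and IC50 derived from the dose–response. Biological triplicates.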

Mus musculus [25] = test: Toxicity in C57BL/6J mouse assessed as weight loss at 1 mg/kg, sc administered every 3 days for a cycle of 3 injections; assay type: organism-based; parameters: dose 1 mg/kg, route subcutaneous; conditions: in vivo, 72 h
Summary of the method: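 8-week-old male C57BL/6J mice, acclimated 3 days, groups of three, dosed sc in 25% DMSO/saline vehicle once every 3 days, sacrificed 2 days after the last injection. Body weight recorded on injection days and at end point; humane end point set at visible duress or >15% loss of original body weight.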

LNCaP [26] = test: Induction in IGFBP3 level in human LNCAP cells after 72 hrs by RT-PCR analysis; assay type: functional, cell-based; summary of the method: as §2
[27] = Metabolic stability in human liver microsomes after 1 hr by LC/MS/MS analysis; assay type: ADME, Microsome; conditions: read-out: Stability; summary of the method: as §3
LNCaP [28] = test: Antitumor activity against human LNCAP cells xenografted in NSG immunocompromised mouse model assessed as tumor growth inhibition at 1 mg/kg, sc administered once every 3 days for a cycle of six injections measured 2 days post last injection relative to control; assay type: functional; conditions: route subcutaneous
Summary of the method: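 Male NSG mice engrafted in the left flank with 2.5 million LNCaP cells in 1:1 media/matrigel. Treatment began at ~200 mm3 (0.5 × L × W2): 1 mg/kg sc in 20% DMSO/normal saline, or vehicle alone, every 3 days for six injections, 14 mice per group. Sacrificed 2 days after the last dose. Tumor weights compared with vehicle (T/C).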

SMILES: CC(=O)N[C@@H](CNC(=O)c1cc(NC(=O)c2cc(NC(=O)c3cc(NC(=O)c4nccn4C)cn3C)cn2C)cn1C)CC(=O)Nc1cn(C)c(C(=O)Nc2cc(C(=O)Nc3cc(C(=O)Nc4cc(C(=O)NCCCN(C)CCCNC(=S)Nc5ccc(-c6c7ccc(=O)cc-7oc7cc(O)ccc67)c(C(=O)O)c5)n(C)c4)n(C)c3)n(C)c2)n1
- Drug uptake [1]: Active

SMILES: Cn1cc2cc1C(=O)NCCCC(=O)Nc1cn(C)c(n1)C(=O)Nc1cc(n(C)c1)C(=O)Nc1cc(n(C)c1)C(=O)Nc1cc(n(C)c1)C(=O)NCC[C@@H](N)C(=O)Nc1cn(C)c(n1)C(=O)Nc1cc(n(C)c1)C(=O)Nc1cc(n(C)c1)C(=O)N2
- Activity (Mus musculus [2]): Non-toxic

SMILES: CC(=O)N[C@H](CCNC(=O)c1cc(NC(=O)c2cc(NC(=O)c3cc(NC(=O)c4nccn4C)cn3C)cn2C)cn1C)C(=O)Nc1cn(C)c(C(=O)Nc2cc(C(=O)Nc3cc(C(=O)Nc4cc(C(=O)NCCCN(C)CCCNC(=S)Nc5ccc(-c6c7ccc(=O)cc-7oc7cc(O)ccc67)c(C(=O)O)c5)n(C)c4)n(C)c3)n(C)c2)n1
- Drug uptake [3]: Active
- Drug uptake [1]: Active

SMILES: CC(=O)N[C@H](CCNC(=O)c1cc(NC(=O)c2cc(NC(=O)c3cc(NC(=O)c4nccn4C)cn3C)cn2C)cn1C)C(=O)Nc1cn(C)c(C(=O)Nc2cc(C(=O)Nc3cc(C(=O)Nc4cc(C(=O)NCCCN(C)CCCNC(=O)c5cccc(C(=O)O)c5)n(C)c4)n(C)c3)n(C)c2)n1
- Activity (Mus musculus [4]): Non-toxic
- Activity (LNCaP [5]): Dose-dependent effect
- remaining at 1 h [6]: > 90%
- Activity (Mus musculus [7]): Non-toxic
- Activity (Mus musculus [8]): Non-toxic
- remaining at 1 h [9]: > 90%
- Activity (Mus musculus [10]): Non-toxic
- Activity (Mus musculus [11]): Non-toxic
- Activity (LNCaP [12]): Active
- Activity (Mus musculus [13]): Non-toxic
- Activity (Mus musculus [14]): Non-toxic
- remaining at 1 h [15]: > 90%
- Activity (LNCaP [16]): Active
- Activity (Mus musculus [17]): Non-toxic
- Activity (Mus musculus [18]): Non-toxic
- Activity (LNCaP [19]): Dose-dependent effect
- Activity (Mus musculus [20]): 29 U/L
- Activity (LNCaP [21]): Non-toxic
- Activity (Mus musculus [22]): Non-toxic
- Activity (Mus musculus [23]): Non-toxic
- Activity (LNCaP [24]): Dose-dependent effect
- IC50 (LNCaP [24]): 2.1 µM
- Activity (Mus musculus [25]): Non-toxic
- Activity (LNCaP [26]): Dose-dependent effect
- remaining at 1 h [27]: > 90%
- T/C (LNCaP [28]): 52.4%

SMILES: CN(CCCNC(=O)c1cc(NC(=O)c2cc(NC(=O)c3cc(NC(=O)c4nc(NC(=O)[C@H](N)CCNC(=O)c5cc(NC(=O)c6cc(NC(=O)c7cc(NC(=O)c8nccn8C)cn7C)cn6C)cn5C)cn4C)cn3C)cn2C)cn1C)CCCNC(=S)Nc1ccc(-c2c3ccc(=O)cc-3oc3cc(O)ccc23)c(C(=O)O)c1
- Drug uptake [3]: Active
